# Source: ChEMBL document CHEMBL1138555, “N-acylated and N,N'-diacylated imidazolidine-2-thione derivatives and N,N'-diacylated tetrahydropyrimidine-2(1H)-thione analogues: synthesis and antiproliferative activity” (Eur J Med Chem, 2009)
# Legend:
# [1] = test system: MT4; test: Antiproliferative activity against human MT4 cells assessed as reduction of growth by MTT assay; format: functional, cell-based
# Summary of the method: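 MT-4 lymphoblastoid T cells (ATCC) in RPMI 1640 with 10% FCS, penicillin/streptomycin, checked for mycoplasma. 1 × 10⁴ mock-infected cells per well with serial dilutions from a 100 mM DMSO stock. Incubated 4 days at 37 °C, viable cells counted by MTT. IC50 versus untreated controls by linear regression. Mean of three separate experiments.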
# [2] = test system: HL-60(TB); test: Growth inhibition of human HL-60(TB) cells after 48 hrs by sulforhodamine B assay; format: functional; details: HL-60, 48 h
# Summary of the method: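 NCI 60-cell-line screen protocol: cells exposed to compound at five 10-fold dilutions from 10^-4 to 10^-8 M for the last 48 h of a 72 h incubation. Sulforhodamine B protein assay estimated viability/growth. GI50 (50% growth inhibition) derived; where not reached or exceeded, reported as greater or less than the highest or lowest concentration tested.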
# [3] = test system: K562; test: Growth inhibition of human K562 cells after 48 hrs by sulforhodamine B assay; format: functional; details: K562, 48 h
# Summary of the method: (§1)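 NCI screen panel. Five 10-fold concentrations from 10^-4 to 10^-8 M. Exposure for the last 48 h of a 72 h incubation. Growth estimated by sulforhodamine B protein assay. GI50 is the concentration giving 50% growth inhibition. Where that level was not reached or was exceeded, the value is given as above or below the highest or lowest concentration tested.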
# [4] = test system: MOLT-4; test: Growth inhibition of human MOLT4 cells after 48 hrs by sulforhodamine B assay; format: functional; details: MOLT-4, 48 h; summary of the method: as §1
# [5] = Growth inhibition of human […] cells after 48 hrs by sulforhodamine B assay; format: functional; summary of the method: as §1
# [6] = test system: SR; test: Growth inhibition of human SR cells after 48 hrs by sulforhodamine B assay; format: functional
# Summary of the method: (§2)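 NCI in vitro panel screen. Compounds tested at five 10-fold dilutions, 10^-4 to 10^-8 M. Cells in 96-well plates were exposed for the last 48 h of a 72 h incubation. Viability/growth was read by sulforhodamine B protein assay. GI50 is the concentration giving 50% growth inhibition. Values beyond the tested range are reported as greater or less than the maximum or minimum concentration.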
# [7] = test system: A549; test: Growth inhibition of human A549 cells after 48 hrs by sulforhodamine B assay; format: functional; details: A549, 48 h; summary of the method: as §1
# [8] = test system: EKVX; test: Growth inhibition of human EKVX cells after 48 hrs by sulforhodamine B assay; format: functional; summary of the method: as §1
# [9] = test system: HOP-62; test: Growth inhibition of human HOP62 cells after 48 hrs by sulforhodamine B assay; format: functional; details: HOP-62, 48 h; summary of the method: as §1
# [10] = test system: HOP-92; test: Growth inhibition of human HOP92 cells after 48 hrs by sulforhodamine B assay; format: functional; details: HOP-92, 48 h; summary of the method: as §1
# [11] = test system: NCI-H23; test: Growth inhibition of human NCI-H23 cells after 48 hrs by sulforhodamine B assay; format: functional; details: NCI-H23, 48 h; summary of the method: as §1
# [12] = test system: NCI-H322M; test: Growth inhibition of human NCI-H322M cells after 48 hrs by sulforhodamine B assay; format: functional; summary of the method: as §1
# [13] = test system: NCI-H460; test: Growth inhibition of human NCI-H460 cells after 48 hrs by sulforhodamine B assay; format: functional; details: NCI-H460, 48 h; summary of the method: as §1
# [14] = test system: NCI-H522; test: Growth inhibition of human NCI-H522 cells after 48 hrs by sulforhodamine B assay; format: functional; details: NCI-H522, 48 h; summary of the method: as §1
# [15] = test system: COLO 205; test: Growth inhibition of human COLO205 cells after 48 hrs by sulforhodamine B assay; format: functional; details: COLO 205, 48 h; summary of the method: as §1
# [16] = test system: HCT-116; test: Growth inhibition of human HCT116 cells after 48 hrs by sulforhodamine B assay; format: functional; details: HCT-116, 48 h; summary of the method: as §1
# [17] = test system: HCT-15; test: Growth inhibition of human HCT15 cells after 48 hrs by sulforhodamine B assay; format: functional; details: HCT-15, 48 h; summary of the method: as §1
# [18] = test system: HT-29; test: Growth inhibition of human HT-29 cells after 48 hrs by sulforhodamine B assay; format: functional; details: HT-29, 48 h; summary of the method: as §1
# [19] = test system: KM12; test: Growth inhibition of human KM12 cells after 48 hrs by sulforhodamine B assay; format: functional; details: KM12, 48 h; summary of the method: as §1
# [20] = test system: SW-620; test: Growth inhibition of human SW620 cells after 48 hrs by sulforhodamine B assay; format: functional; details: SW-620, 48 h; summary of the method: as §2
# [21] = test system: SF-268; test: Growth inhibition of human SF268 cells after 48 hrs by sulforhodamine B assay; format: functional; details: SF-268, 48 h; summary of the method: as §1
# [22] = test system: SF-295; test: Growth inhibition of human SF295 cells after 48 hrs by sulforhodamine B assay; format: functional; details: SF-295, 48 h; summary of the method: as §1
# [23] = test system: SNB-19; test: Growth inhibition of human SNB19 cells after 48 hrs by sulforhodamine B assay; format: functional; details: SNB-19, 48 h; summary of the method: as §2
# [24] = test system: U-251; test: Growth inhibition of human U251 cells after 48 hrs by sulforhodamine B assay; format: functional; details: U-251, 48 h; summary of the method: as §2
# [25] = test system: LOX IMVI; test: Growth inhibition of human LOXIMVI cells after 48 hrs by sulforhodamine B assay; format: functional; summary of the method: as §1
# [26] = test system: Malme-3M; test: Growth inhibition of human MALME-3M cells after 48 hrs by sulforhodamine B assay; format: functional; summary of the method: as §1
# [27] = test system: M14; test: Growth inhibition of human M14 cells after 48 hrs by sulforhodamine B assay; format: functional; details: M14, 48 h; summary of the method: as §1
# [28] = test system: SK-MEL-2; test: Growth inhibition of human SK-MEL-2 cells after 48 hrs by sulforhodamine B assay; format: functional; details: SK-MEL-2, 48 h; summary of the method: as §1
# [29] = test system: SK-MEL-28; test: Growth inhibition of human SK-MEL-28 cells after 48 hrs by sulforhodamine B assay; format: functional; details: SK-MEL-28, 48 h; summary of the method: as §1
# [30] = test system: SK-MEL-5; test: Growth inhibition of human SK-MEL-5 cells after 48 hrs by sulforhodamine B assay; format: functional; details: SK-MEL-5, 48 h; summary of the method: as §1
# [31] = test system: UACC-257; test: Growth inhibition of human UACC257 cells after 48 hrs by sulforhodamine B assay; format: functional; details: UACC-257, 48 h; summary of the method: as §2
# [32] = test system: UACC-62; test: Growth inhibition of human UACC62 cells after 48 hrs by sulforhodamine B assay; format: functional; details: UACC-62, 48 h; summary of the method: as §2
# [33] = test system: IGROV-1; test: Growth inhibition of human IGROV1 cells after 48 hrs by sulforhodamine B assay; format: functional; details: IGROV-1, 48 h; summary of the method: as §1
# [34] = test system: OVCAR-3; test: Growth inhibition of human OVCAR-3 cells after 48 hrs by sulforhodamine B assay; format: functional; details: OVCAR-3, 48 h; summary of the method: as §1
# [35] = test system: OVCAR-4; test: Growth inhibition of human OVCAR4 cells after 48 hrs by sulforhodamine B assay; format: functional; details: OVCAR-4, 48 h; summary of the method: as §1
# [36] = test system: OVCAR-8; test: Growth inhibition of human OVCAR8 cells after 48 hrs by sulforhodamine B assay; format: functional; details: OVCAR-8, 48 h; summary of the method: as §1
# [37] = test system: SK-OV-3; test: Growth inhibition of human SKOV3 cells after 48 hrs by sulforhodamine B assay; format: functional; details: SK-OV-3, 48 h; summary of the method: as §1
# [38] = test system: 786-0; test: Growth inhibition of human 786-0 cells after 48 hrs by sulforhodamine B assay; format: functional; details: 786-0, 48 h; summary of the method: as §1
# [39] = test system: ACHN; test: Growth inhibition of human ACHN cells after 48 hrs by sulforhodamine B assay; format: functional; summary of the method: as §1
# [40] = test system: CAKI-1; test: Growth inhibition of human Caki1 cells after 48 hrs by sulforhodamine B assay; format: functional; details: CAKI-1, 48 h; summary of the method: as §1
# [41] = test system: RXF 393; test: Growth inhibition of human RXF393 cells after 48 hrs by sulforhodamine B assay; format: functional; details: RXF 393, 48 h; summary of the method: as §1
# [42] = test system: SN12C; test: Growth inhibition of human SN12C cells after 48 hrs by sulforhodamine B assay; format: functional; summary of the method: as §2
# [43] = test system: TK-10; test: Growth inhibition of human TK10 cells after 48 hrs by sulforhodamine B assay; format: functional; details: TK-10, 48 h; summary of the method: as §2
# [44] = test system: UO-31; test: Growth inhibition of human UO31 cells after 48 hrs by sulforhodamine B assay; format: functional; details: UO-31, 48 h; summary of the method: as §2
# [45] = test system: PC-3; test: Growth inhibition of human PC3 cells after 48 hrs by sulforhodamine B assay; format: functional; details: PC-3, 48 h; summary of the method: as §1
# [46] = test system: DU-145; test: Growth inhibition of human DU145 cells after 48 hrs by sulforhodamine B assay; format: functional; details: DU-145, 48 h; summary of the method: as §1
# [47] = test system: MCF7; test: Growth inhibition of human MCF7 cells after 48 hrs by sulforhodamine B assay; format: functional; details: MCF7, 48 h; summary of the method: as §1
# [48] = test system: NCI/ADR-RES; test: Growth inhibition of human NCI/ADR-RES cells after 48 hrs by sulforhodamine B assay; format: functional; summary of the method: as §1
# [49] = test system: MDA-MB-231; test: Growth inhibition of human MDA-MB-231 cells after 48 hrs by sulforhodamine B assay; format: functional; details: MDA-MB-231, 48 h; summary of the method: as §1
# [50] = test system: MDA-MB-435; test: Growth inhibition of human MDA-MB-435 cells after 48 hrs by sulforhodamine B assay; format: functional; details: MDA-MB-435, 48 h; summary of the method: as §1
# [51] = test system: BT-549; test: Growth inhibition of human BT549 cells after 48 hrs by sulforhodamine B assay; format: functional; details: BT-549, 48 h; summary of the method: as §1
# [52] = test system: T47D; test: Growth inhibition of human T47D cells after 48 hrs by sulforhodamine B assay; format: functional; summary of the method: as §2
structure (smiles),measurement,setting,value
N#C/C(=C\N1CCN(C(=O)c2ccco2)C1=S)C(N)=O,IC50,[1],4 µM
same,GI50,[2],22 µM
same,GI50,[3],9.1 µM
same,GI50,[4],39.8 µM
same,GI50,[5],12.4 µM
same,GI50,[6],3000 nM
same,GI50,[7],34.5 µM
same,GI50,[8],300 nM
same,GI50,[9],25.6 µM
same,GI50,[10],25.5 µM
same,GI50,[11],21.4 µM
same,GI50,[12],17.6 µM
same,GI50,[13],4 µM
same,GI50,[14],18.7 µM
same,GI50,[15],24.9 µM
same,GI50,[16],21.2 µM
same,GI50,[17],3.8 µM
same,GI50,[18],24.1 µM
same,GI50,[19],7.5 µM
same,GI50,[20],22.1 µM
same,GI50,[21],11.7 µM
same,GI50,[22],32.1 µM
same,GI50,[23],36.4 µM
same,GI50,[24],11.5 µM
same,GI50,[25],2500 nM
same,GI50,[26],12.5 µM
same,GI50,[27],16.5 µM
same,GI50,[28],24.4 µM
same,GI50,[29],15.8 µM
same,GI50,[30],16.5 µM
same,GI50,[31],23.3 µM
same,GI50,[32],14 µM
same,GI50,[33],24 µM
same,GI50,[34],19 µM
same,GI50,[35],18.5 µM
same,GI50,[36],43.6 µM
same,GI50,[37],42.6 µM
same,GI50,[38],18 µM
same,GI50,[39],11 µM
same,GI50,[40],11.8 µM
same,GI50,[41],19.2 µM
same,GI50,[42],12 µM
same,GI50,[43],12.1 µM
same,GI50,[44],23.5 µM
same,GI50,[45],35.6 µM
same,GI50,[46],29.8 µM
same,GI50,[47],1700 nM
same,GI50,[48],25.4 µM
same,GI50,[49],13.1 µM
same,GI50,[50],14.6 µM
same,GI50,[51],22.5 µM
same,GI50,[52],9.3 µM
